# The source made the active and inactive calls. No cut-off for these calls is given here.
# What was measured:
# Type in all cases: functional
# [1] = Anticancer activity against human SF295 cells
# Summary of the method: (§1)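 NCI 60 human cancer cell line panel, multiple-dose testing at five concentrations (10^-4, 10^-5, 10^-6, 10^-7 and 10^-8 M). Dose-response curves plot cytotoxic effect against log10 of drug concentration for each cell line. GI50 is the molar concentration giving 50% growth inhibition; LC50 is the concentration killing 50% of cells.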
# MDA-MB-231 = assay: Anticancer activity against human MDA-MB-231 cells; summary of the method: as §1
# NCI-H226 = assay: Anticancer activity against human NCI-H226 cells; summary of the method: as §1
# NCI-H460 = assay: Anticancer activity against human NCI-H460 cells; summary of the method: as §1
# IGROV-1 = assay: Anticancer activity against human IGROV1 cells; summary of the method: as §1
# NCI-H322M = assay: Anticancer activity against human NCI-H322M cells after 48 hrs; summary of the method: as §1
# [2] = Anticancer activity against human BT549 cells; summary of the method: as §1
# SR = assay: Anticancer activity against human SR cells
# Summary of the method: (§2)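 NCI 60 human tumour cell line screen. A single-concentration pre-screen was run at 10^-5 M. Compounds selected from it were then tested at five concentrations, 10^-4 to 10^-8 M. Dose-response curves plotted cytotoxic effect against log10 of the drug concentration for each cell line. GI50 is the molar concentration giving 50% growth inhibition, and LC50 the concentration killing 50% of cells.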
# [3] = Anticancer activity against human Hs 578T cells; summary of the method: as §1
# U-251 = assay: Anticancer activity against human U251 cells; summary of the method: as §2
# [4] = Anticancer activity against human OVCAR5 cells; summary of the method: as §1
# [5] = Anticancer activity against human OVCAR3 cells; summary of the method: as §1
# CCRF-CEM = assay: Anticancer activity against human CCRF-CEM cells; summary of the method: as §1
# TK-10 = assay: Anticancer activity against human TK10 cells; summary of the method: as §2
# HCC 2998 = assay: Anticancer activity against human HCC2998 cells; summary of the method: as §1
# SNB-19 = assay: Anticancer activity against human SNB19 cells; summary of the method: as §1
# [6] = Anticancer activity against human COLO205 cells; summary of the method: as §1
# [7] = Anticancer activity against human SKOV3 cells; summary of the method: as §1
# RXF 393 = assay: Anticancer activity against human RXF393 cells; summary of the method: as §1
# HL-60(TB) = assay: Anticancer activity against human HL-60(TB) cells; summary of the method: as §1
# HOP-62 = assay: Anticancer activity against human HOP62 cells; summary of the method: as §1
# MDA-MB-435 = assay: Anticancer activity against human MDA-MB-435 cells; summary of the method: as §1
# SN12C = assay: Anticancer activity against human SN12C cells; summary of the method: as §1
# SK-MEL-28 = assay: Anticancer activity against human SK-MEL-28 cells; summary of the method: as §1
# [8] = Anticancer activity against human NCI-ADR-RES cells; summary of the method: as §1
# [9] = Anticancer activity against human HCT116 cells; summary of the method: as §1
# DU-145 = assay: Anticancer activity against human DU145 cells after 48 hrs; details: DU-145, 48 h; summary of the method: as §1
# HT-29 = assay: Anticancer activity against human HT-29 cells; summary of the method: as §1
# M14 = assay: Anticancer activity against human M14 cells; summary of the method: as §1
# Malme-3M = assay: Anticancer activity against human MALME-3M cells; summary of the method: as §1
# MDA-MB-468 = assay: Anticancer activity against human MDA-MB-468 cells; summary of the method: as §1
# [10] = Anticancer activity against human OVCAR8 cells; summary of the method: as §1
# ACHN = assay: Anticancer activity against human ACHN cells; summary of the method: as §1
# [11] = Anticancer activity against human LOXIMVI cells; details: LOX IMVI; summary of the method: as §1
# SK-MEL-2 = assay: Anticancer activity against human SK-MEL-2 cells; summary of the method: as §1
# UACC-62 = assay: Anticancer activity against human UACC62 cells; summary of the method: as §2
# T47D = assay: Anticancer activity against human T47D cells; summary of the method: as §2
# SK-MEL-5 = assay: Anticancer activity against human SK-MEL-5 cells; summary of the method: as §1
# [12] = Anticancer activity against human UO31 cells; summary of the method: as §2
# MCF7 = assay: Anticancer activity against human MCF7 cells; summary of the method: as §1
# [13] = Anticancer activity against human MOLT4 cells; summary of the method: as §1
# NCI-H522 = assay: Anticancer activity against human NCI-H522 cells; summary of the method: as §1
# [14] = Anticancer activity against human HCT15 cells; summary of the method: as §1
# A549 = assay: Anticancer activity against human A549 cells; summary of the method: as §1
# [15] = Anticancer activity against human OVCAR4 cells; summary of the method: as §1
# SNB-75 = assay: Anticancer activity against human SNB75 cells; summary of the method: as §2
# NCI-H23 = assay: Anticancer activity against human NCI-H23 cells; summary of the method: as §1
# [16] = Anticancer activity against human PC3 cells; summary of the method: as §1
# SW-620 = assay: Anticancer activity against human SW620 cells; summary of the method: as §2
# SF-268 = assay: Anticancer activity against human SF268 cells; summary of the method: as §1
# [17] = Anticancer activity against human SF539 cells; summary of the method: as §1
# KM12 = assay: Anticancer activity against human KM12 cells; summary of the method: as §1
# [18] = Anticancer activity against human UACC257 cells; summary of the method: as §2
# 786-0 = assay: Anticancer activity against human 786-0 cells; summary of the method: as §1
# [19] = Anticancer activity against human RPMI8226 cells; summary of the method: as §1
# A498 = assay: Anticancer activity against human A498 cells; summary of the method: as §1
# CAKI-1 = assay: Anticancer activity against human CAKI-1 cells; summary of the method: as §1
# K562 = assay: Anticancer activity against human K562 cells; summary of the method: as §1
# [20] = read-out: LC50 (the source's name)
smiles,measurement,setting,value
C/C1=C\CC[C@@]2(C)O[C@@H]2[C@H]2OC(=O)C(Cn3ccnc3I)[C@@H]2CC1 (stereo partly specified),GI50,[1]; SF-295,32.1 µM
same,CC50,"[1]; SF-295, read-out: LC50 (the source's name)",> 100 µM
same,GI50,MDA-MB-231,16.4 µM
same,LC50 (concentration killing 50% of cells),MDA-MB-231,59.6 µM
same,GI50,NCI-H226,15.4 µM
same,CC50,NCI-H226; [20],62.3 µM
same,GI50,NCI-H460,30.1 µM
same,CC50,NCI-H460; [20],> 100 µM
same,GI50,IGROV-1,20 µM
same,CC50,IGROV-1; [20],75.6 µM
same,GI50,NCI-H322M,61.3 µM
same,CC50,NCI-H322M; [20],> 100 µM
same,GI50,[2]; BT-549,15.9 µM
same,CC50,"[2]; BT-549, read-out: LC50 (the source's name)",55.3 µM
same,GI50,SR,13.6 µM
same,CC50,SR; [20],> 100 µM
same,GI50,[3],21.3 µM
same,CC50,[3]; [20],> 100 µM
same,GI50,U-251,36.7 µM
same,CC50,U-251; [20],> 100 µM
same,GI50,[4]; OVCAR-5,13.7 µM
same,CC50,"[4]; OVCAR-5, read-out: LC50 (the source's name)",52.5 µM
same,GI50,[5]; OVCAR-3,6.85 µM
same,CC50,"[5]; OVCAR-3, read-out: LC50 (the source's name)",50.8 µM
same,GI50,CCRF-CEM,6.13 µM
same,CC50,CCRF-CEM; [20],79.6 µM
same,GI50,TK-10,inactive
same,LC50,TK-10,inactive
same,GI50,HCC 2998,inactive
same,LC50,HCC 2998,inactive
same,GI50,SNB-19,> 100 µM
same,CC50,SNB-19; [20],> 100 µM
same,GI50,[6]; COLO 205,14.5 µM
same,CC50,"[6]; COLO 205, read-out: LC50 (the source's name)",58.8 µM
same,GI50,[7]; SK-OV-3,47.3 µM
same,CC50,"[7]; SK-OV-3, read-out: LC50 (the source's name)",> 100 µM
same,GI50,RXF 393,inactive
same,LC50,RXF 393,inactive
same,GI50,HL-60(TB),6.9 µM
same,CC50,HL-60(TB); [20],77.5 µM
same,GI50,HOP-62,47.4 µM
same,CC50,HOP-62; [20],> 100 µM
same,GI50,MDA-MB-435,13.8 µM
same,CC50,MDA-MB-435; [20],59.5 µM
same,GI50,SN12C,17.7 µM
same,CC50,SN12C; [20],84.1 µM
same,GI50,SK-MEL-28,16.1 µM
same,CC50,SK-MEL-28; [20],73 µM
same,GI50,[8],31.2 µM
same,CC50,[8]; [20],> 100 µM
same,GI50,[9]; HCT-116,11.8 µM
same,CC50,"[9]; HCT-116, read-out: LC50 (the source's name)",49 µM
same,GI50,DU-145,18.8 µM
same,CC50,DU-145; [20],68.3 µM
same,GI50,HT-29,17.6 µM
same,CC50,HT-29; [20],61.5 µM
same,GI50,M14,16.5 µM
same,CC50,M14; [20],65.6 µM
same,GI50,Malme-3M,10.9 µM
same,CC50,Malme-3M; [20],62.7 µM
same,GI50,MDA-MB-468,11.1 µM
same,LC50 (concentration killing 50% of cells),MDA-MB-468,60.4 µM
same,GI50,[10]; OVCAR-8,16.6 µM
same,CC50,"[10]; OVCAR-8, read-out: LC50 (the source's name)",59.9 µM
same,GI50,ACHN,10.5 µM
same,CC50,ACHN; [20],47.4 µM
same,GI50,[11],14.9 µM
same,CC50,[11]; [20],60.9 µM
same,GI50,SK-MEL-2,18.6 µM
same,CC50,SK-MEL-2; [20],66.1 µM
same,GI50,UACC-62,inactive
same,LC50,UACC-62,inactive
same,GI50,T47D,9.88 µM
same,CC50,T47D; [20],54.3 µM
same,GI50,SK-MEL-5,18.5 µM
same,LC50,SK-MEL-5,95.6 µM
same,GI50,[12]; UO-31,10.8 µM
same,CC50,"[12]; UO-31, read-out: LC50 (the source's name)",50 µM
same,GI50,MCF7,9.79 µM
same,CC50,MCF7; [20],> 100 µM
same,GI50,[13]; MOLT-4,19.6 µM
same,CC50,"[13]; MOLT-4, read-out: LC50 (the source's name)",97.9 µM
same,GI50,NCI-H522,1.71 µM
same,CC50,NCI-H522; [20],6.34 µM
same,GI50,[14]; HCT-15,10.7 µM
same,CC50,"[14]; HCT-15, read-out: LC50 (the source's name)",55.6 µM
same,GI50,A549,19.8 µM
same,CC50,A549; [20],> 100 µM
same,GI50,[15]; OVCAR-4,13.2 µM
same,CC50,"[15]; OVCAR-4, read-out: LC50 (the source's name)",60 µM
same,GI50,SNB-75,19.3 µM
same,CC50,SNB-75; [20],> 100 µM
same,GI50,NCI-H23,23.7 µM
same,CC50,NCI-H23; [20],> 100 µM
same,GI50,[16]; PC-3,23.1 µM
same,CC50,"[16]; PC-3, read-out: LC50 (the source's name)",100 µM
same,GI50,SW-620,11.4 µM
same,CC50,SW-620; [20],62.8 µM
same,GI50,SF-268,23 µM
same,CC50,SF-268; [20],> 100 µM
same,GI50,[17]; SF-539,16.7 µM
same,CC50,"[17]; SF-539, read-out: LC50 (the source's name)",60.8 µM
same,GI50,KM12,43.2 µM
same,CC50,KM12; [20],> 100 µM
same,GI50,[18]; UACC-257,12 µM
same,CC50,"[18]; UACC-257, read-out: LC50 (the source's name)",53.9 µM
same,GI50,786-0,14.3 µM
same,CC50,786-0; [20],53 µM
same,GI50,[19]; RPMI-8226,17 µM
same,CC50,"[19]; RPMI-8226, read-out: LC50 (the source's name)",> 100 µM
same,GI50,A498,45.2 µM
same,CC50,A498; [20],> 100 µM
same,GI50,CAKI-1,6.61 µM
same,CC50,CAKI-1; [20],49.5 µM
same,GI50,K562,7.36 µM
same,CC50,K562; [20],90 µM
